# According to ChEMBL document CHEMBL1123589, “Phenylpiperazine-based radiopharmaceuticals for brain imaging. 3. Synthesis and evaluation of radioiodinated 1-alkyl-4-phenylpiperazines” (J Med Chem, 1987):
# Legend:
# Conditions in all cases: in vivo
# Rattus norvegicus [1] = test: The biodistribution of the [125I]-labeled compound in rats after intravenous injection was evaluated in adrenal at 0.25 hrs; value ranges from 0.58-0.61 (ID.kg/g); format: ADME, organism-based
# In short: (§1)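 Male Sprague-Dawley rats (250–300 g) under ether anesthesia were given an iv injection of no-carrier-added 125I-labelled agent (10–15 μCi in 0.1 mL saline). The agent was iodinated with chloramine-T in acetate buffer and purified by C-18 HPLC. Groups of N = 3 were killed at 0.25, 1 and 4 h. Blood and tissues were weighed and γ-counted. Values are % ID·kg/g, mean (range).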
# Rattus norvegicus [2] = test: The biodistribution of the [125I]-labeled compound in rats after intravenous injection was evaluated in adrenal at 1.00 hrs; value ranges from 0.83-0.85 (ID.kg/g); format: ADME, organism-based; in short: as §1
# Rattus norvegicus [3] = test: The biodistribution of the [125I]-labeled compound in rats after intravenous injection was evaluated in adrenal at 4.00 hrs; value ranges from 0.90-0.97 (ID.kg/g); format: ADME, organism-based; in short: as §1
# Rattus norvegicus [4] = test: The biodistribution of the [125I]-labeled compound in rats after intravenous injection was evaluated in blood at 0.25 hrs (ID.kg/g); format: ADME, organism-based; in short: as §1
# Rattus norvegicus [5] = test: The biodistribution of the [125I]-labeled compound in rats after intravenous injection was evaluated in blood at 1.00 hrs (ID.kg/g); format: ADME, organism-based; in short: as §1
# Rattus norvegicus [6] = test: The biodistribution of the [125I]-labeled compound in rats after intravenous injection was evaluated in blood at 4.00 hrs (ID.kg/g); format: ADME, organism-based; in short: as §1
# Rattus norvegicus [7] = test: The biodistribution of the [125I]-labeled compound in rats after intravenous injection was evaluated in brain at 0.25 hrs (ID.kg/g); format: ADME, organism-based; in short: as §1
# Rattus norvegicus [8] = test: The biodistribution of the [125I]-labeled compound in rats after intravenous injection was evaluated in heart at 0.25 hrs; value ranges from 0.11-0.15 (ID.kg/g); format: ADME, organism-based; in short: as §1
# Rattus norvegicus [9] = test: The biodistribution of the [125I]-labeled compound in rats after intravenous injection was evaluated in heart at 1.00 hrs (ID.kg/g); format: ADME, organism-based; in short: as §1
# Rattus norvegicus [10] = test: The biodistribution of the [125I]-labeled compound in rats after intravenous injection was evaluated in lung at 4.00 hrs; value ranges from 0.19-0.25 (ID.kg/g); format: ADME, organism-based
# In short: (§2)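 Male Sprague-Dawley rats (250–300 g), under ether anesthesia, given 10–15 μCi of the NCA ¹²⁵I-labeled agent iv in 0.1 mL saline. Groups of N = 3 were killed at 0.25, 1 or 4 h. Blood and tissues were removed, weighed and counted in a γ-well scintillation counter. Values are mean % ID·kg/g (range).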
# Rattus norvegicus [11] = test: The biodistribution of the [125I]-labeled compound in rats after intravenous injection was evaluated in muscle at 0.25 hrs (ID.kg/g); format: ADME, organism-based, Muscle tissue
# In short: (§3)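 Male Sprague-Dawley rats (250–300 g) under ether anesthesia given iv 0.1 mL saline containing 10–15 μCi of NCA ¹²⁵I-labeled agent (chloramine-T iodination, HPLC-purified). Groups of 3 killed at 0.25, 1 and 4 h. Blood and tissues excised, weighed and γ-counted. Values are mean (range) of % injected dose × body mass (kg) per gram of tissue.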
# Rattus norvegicus [12] = test: The biodistribution of the [125I]-labeled compound in rats after intravenous injection was evaluated in muscle at 4.00 hrs (ID.kg/g); format: ADME, organism-based, Muscle tissue; in short: as §3
# Rattus norvegicus [13] = test: The biodistribution of the [125I]-labeled compound in rats after intravenous injection was evaluated in thyroid at 0.25 hrs; value ranges from 1.12-1.29 (ID.kg/g); format: ADME, organism-based, Thyroid gland; in short: as §3
# Rattus norvegicus [14] = test: The biodistribution of the [125I]-labeled compound in rats after intravenous injection was evaluated in thyroid at 1.00 hrs; value ranges from 1.22-1.36 (ID.kg/g); format: ADME, organism-based, Thyroid gland; in short: as §3
# Rattus norvegicus [15] = test: The biodistribution of the [125I]-labeled compound in rats after intravenous injection was evaluated in brain at 4.00 hrs; value ranges from 0.17-0.21 (ID.kg/g); format: ADME, organism-based; in short: as §1
# Rattus norvegicus [16] = test: The biodistribution of the [125I]-labeled compound in rats after intravenous injection was evaluated in fat at 0.25 hr (ID. kg/g); format: ADME, organism-based, Adipose tissue; in short: as §1
# Rattus norvegicus [17] = test: The biodistribution of the [125I]-labeled compound in rats after intravenous injection was evaluated in fat at 1.00 hrs (ID.kg/g); format: ADME, organism-based, Adipose tissue; in short: as §1
# Rattus norvegicus [18] = test: The biodistribution of the [125I]-labeled compound in rats after intravenous injection was evaluated in brain at 1.00 hrs; value ranges from 0.23-0.32 (ID.kg/g); format: ADME, organism-based; in short: as §1
# Rattus norvegicus [19] = test: The biodistribution of the [125I]-labeled compound in rats after intravenous injection was evaluated in fat at 4.00 hrs (ID.kg/g); format: ADME, organism-based, Adipose tissue; in short: as §1
# Rattus norvegicus [20] = test: The biodistribution of the [125I]-labeled compound in rats after intravenous injection was evaluated in kidney at 4.00 hrs; value ranges from 0.18-0.23 (ID.kg/g); format: ADME, organism-based; in short: as §2
# Rattus norvegicus [21] = test: The biodistribution of the [125I]-labeled compound in rats after intravenous injection was evaluated in liver at 0.25 hr; value ranges from 0.19-0.27 (ID.kg/g); format: ADME, organism-based; in short: as §2
# Rattus norvegicus [22] = test: The biodistribution of the [125I]-labeled compound in rats after intravenous injection was evaluated in liver at 4.00 hrs; value ranges from 0.42-0.55 (ID.kg/g); format: ADME, organism-based; in short: as §2
# Rattus norvegicus [23] = test: The biodistribution of the [125I]-labeled compound in rats after intravenous injection was evaluated in lung at 0.25 hrs; value ranges from 0.55-0.57 (ID.kg/g); format: ADME, organism-based; in short: as §2
# Rattus norvegicus [24] = test: The biodistribution of the [125I]-labeled compound in rats after intravenous injection was evaluated in lung at 1.00 hrs; value ranges from 0.33-0.37 (ID.kg/g); format: ADME, organism-based; in short: as §2
# Rattus norvegicus [25] = test: The biodistribution of the [125I]-labeled compound in rats after intravenous injection was evaluated in liver at 1.00 hrs; value ranges from 0.34-0.44 (ID.kg/g); format: ADME, organism-based; in short: as §2
# Rattus norvegicus [26] = test: The biodistribution of the [125I]-labeled compound in rats after intravenous injection was evaluated in kidney at 0.25 hr; value ranges from 0.37-0.45 (ID.kg/g); format: ADME, organism-based; in short: as §2
# Rattus norvegicus [27] = test: The biodistribution of the [125I]-labeled compound in rats after intravenous injection was evaluated in kidney at 1.00 hrs; value ranges from 0.29-0.35 (ID.kg/g); format: ADME, organism-based; in short: as §2
# Rattus norvegicus [28] = test: The biodistribution of the [125I]-labeled compound in rats after intravenous injection was evaluated in heart at 4.00 hrs; value ranges from 0.05-0.06 (ID.kg/g); format: ADME, organism-based; in short: as §2
# Rattus norvegicus [29] = test: The biodistribution of the [125I]-labeled compound in rats after intravenous injection was evaluated in thyroid at 4.00 hrs; value ranges from 3.21-5.02 (ID.kg/g); format: ADME, organism-based, Thyroid gland; in short: as §3
# Rattus norvegicus [30] = test: The biodistribution of the [125I]-labeled compound in rats after intravenous injection was evaluated in muscle at 1.00 hrs (ID.kg/g); format: ADME, organism-based, Muscle tissue; in short: as §3
compound,measurement,setting,value
CC(C)CN1CCN(c2ccc(I)cc2)CC1,Biodistribution,Rattus norvegicus [1],0.61%
same,Biodistribution,Rattus norvegicus [2],0.85%
same,Biodistribution,Rattus norvegicus [3],0.97%
same,Biodistribution,Rattus norvegicus [4],0.01 % ID·kg/g
same,Biodistribution,Rattus norvegicus [5],0.01 % ID·kg/g
same,Biodistribution,Rattus norvegicus [6],0.01 % ID·kg/g
same,Biodistribution,Rattus norvegicus [7],0.25%
same,Biodistribution,Rattus norvegicus [8],0.15%
same,Biodistribution,Rattus norvegicus [9],0.09%
same,Biodistribution,Rattus norvegicus [10],0.25%
same,Biodistribution,Rattus norvegicus [11],0.03 % ID·kg/g
same,Biodistribution,Rattus norvegicus [12],0.03 %ID·kg/g
same,Biodistribution,Rattus norvegicus [13],1.29%
same,Biodistribution,Rattus norvegicus [14],1.36%
same,Biodistribution,Rattus norvegicus [15],0.21%
same,Biodistribution,Rattus norvegicus [16],0.02 % ID·kg/g
same,Biodistribution,Rattus norvegicus [17],0.02 % ID·kg/g
same,Biodistribution,Rattus norvegicus [18],0.32%
same,Biodistribution,Rattus norvegicus [19],0.04%
same,Biodistribution,Rattus norvegicus [20],0.23%
same,Biodistribution,Rattus norvegicus [21],0.27%
same,Biodistribution,Rattus norvegicus [22],0.55%
same,Biodistribution,Rattus norvegicus [23],0.57%
same,Biodistribution,Rattus norvegicus [24],0.37%
same,Biodistribution,Rattus norvegicus [25],0.44%
same,Biodistribution,Rattus norvegicus [26],0.45%
same,Biodistribution,Rattus norvegicus [27],0.35%
same,Biodistribution,Rattus norvegicus [28],0.07%
same,Biodistribution,Rattus norvegicus [29],5.02%
same,Biodistribution,Rattus norvegicus [30],0.02 %ID·kg/g
